Measured values published in ChEMBL document CHEMBL2311321, “Alkaloid constituents from flower buds and leaves of sacred lotus (Nelumbo nucifera, Nymphaeaceae) with melanogenesis inhibitory activity in B16 melanoma cells” (Bioorg Med Chem, 2013).

How the values were obtained:
[1] = Inhibition of melanogenesis in mouse B16-4A5 cells at 3 uM after 72 hrs by spectrophotometry; format: functional; settings: B16-4A5, 72 h
[2] = Inhibition of melanogenesis in mouse B16-4A5 cells at 30 uM after 72 hrs by spectrophotometry; format: functional; settings: B16-4A5, 72 h
[3] = Inhibition of melanogenesis in mouse B16-4A5 cells at 10 uM after 72 hrs by spectrophotometry; format: functional; settings: B16-4A5, 72 h
[4] = Inhibition of melanogenesis in mouse B16-4A5 cells at 1 uM after 72 hrs by spectrophotometry; format: functional; settings: B16-4A5, 72 h
[5] = Inhibition of melanogenesis in mouse B16-4A5 cells at 100 uM after 72 hrs by spectrophotometry; format: functional; settings: B16-4A5, 72 h
[6] = Cytotoxicity against mouse B16-4A5 cells assessed as cell viability at 100 uM after 70 hrs by WST-8 assay
[7] = Inhibition of melanogenesis in mouse B16-4A5 cells after 72 hrs by spectrophotometry; format: functional, cell-based
[8] = Antimelanogenic activity in mouse B16-4A5 cells assessed as inhibition of TRP2 mRNA expression at 3 uM after 72 hrs by RT-PCR analysis relative to beta-actin mRNA; format: functional
Method in brief: (§1)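 B16 melanoma 4A5 cells seeded at 1.0 × 10^5 cells/well in 6-well plates, cultured 24 h, then exposed to test compound plus theophylline 1 mM for 72 h. Total RNA extracted; cDNA from 1 µg RNA; SYBR Green real-time PCR (95 °C 2 min; 40 cycles 95/58/72 °C, 30 s each) with gene-specific primers; relative quantification normalized to β-actin mRNA.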

[9] = Antimelanogenic activity in mouse B16-4A5 cells assessed as inhibition of tyrosinase mRNA expression at 3 uM after 72 hrs by RT-PCR analysis relative to beta-actin mRNA; format: functional; method in brief: as §1
[10] = Antimelanogenic activity in mouse B16-4A5 cells assessed as inhibition of TRP1 mRNA expression at 10 uM after 72 hrs by RT-PCR analysis relative to beta-actin mRNA; format: functional; method in brief: as §1
[11] = target: T1, Tyrosinase (Agaricus bisporus) (UniProt O42713); assay: Inhibition of mushroom tyrosinase at 100 uM
T1 sequence (whole entry): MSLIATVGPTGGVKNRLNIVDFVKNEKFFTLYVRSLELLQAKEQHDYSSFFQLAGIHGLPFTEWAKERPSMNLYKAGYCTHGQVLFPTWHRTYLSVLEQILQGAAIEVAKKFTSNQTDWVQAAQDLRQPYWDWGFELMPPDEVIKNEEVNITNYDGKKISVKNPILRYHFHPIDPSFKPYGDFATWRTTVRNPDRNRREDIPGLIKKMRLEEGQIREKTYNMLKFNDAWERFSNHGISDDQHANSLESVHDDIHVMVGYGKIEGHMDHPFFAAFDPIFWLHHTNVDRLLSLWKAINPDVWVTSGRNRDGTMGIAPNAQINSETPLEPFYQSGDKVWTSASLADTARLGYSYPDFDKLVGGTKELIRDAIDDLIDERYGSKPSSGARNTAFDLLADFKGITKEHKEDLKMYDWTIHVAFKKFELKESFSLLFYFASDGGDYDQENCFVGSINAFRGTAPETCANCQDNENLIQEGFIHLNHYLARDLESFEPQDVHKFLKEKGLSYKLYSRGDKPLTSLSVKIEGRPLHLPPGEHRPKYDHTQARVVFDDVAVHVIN
Method in brief: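 Enzyme mix: 70 µL L-DOPA (2.5 mM in phosphate buffer) as substrate plus 20 µL test solution (DMSO, final 0.1%). Reaction started with 120 µL mushroom tyrosinase (80.5 units/mL), run 5 min at 25 °C. Dopaquinone measured by absorbance at 405 nm (reference 655 nm). Inhibition % = (A−B)/A × 100 versus vehicle.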

[12] = Antimelanogenic activity in mouse B16-4A5 cells assessed as inhibition of TRP1 mRNA expression at 3 uM after 72 hrs by RT-PCR analysis relative to beta-actin mRNA; format: functional; method in brief: as §1
[13] = Antimelanogenic activity in mouse B16-4A5 cells assessed as inhibition of TRP2 mRNA expression at 30 uM after 72 hrs by RT-PCR analysis relative to beta-actin mRNA; format: functional; method in brief: as §1
[14] = Antimelanogenic activity in mouse B16-4A5 cells assessed as inhibition of tyrosinase mRNA expression at 10 uM after 72 hrs by RT-PCR analysis relative to beta-actin mRNA; format: functional; method in brief: as §1
[15] = Antimelanogenic activity in mouse B16-4A5 cells assessed as inhibition of TRP2 mRNA expression at 10 uM after 72 hrs by RT-PCR analysis relative to beta-actin mRNA; format: functional; method in brief: as §1
[16] = Antimelanogenic activity in mouse B16-4A5 cells assessed as inhibition of TRP1 mRNA expression at 30 uM after 72 hrs by RT-PCR analysis relative to beta-actin mRNA; format: functional; method in brief: as §1
[17] = Antimelanogenic activity in mouse B16-4A5 cells assessed as inhibition of tyrosinase mRNA expression at 30 uM after 72 hrs by RT-PCR analysis relative to beta-actin mRNA; format: functional; method in brief: as §1

SMILES	inhibition at 3 µM [1]	inhibition at 30 µM [2]	inhibition at 10 µM [3]	inhibition at 1 µM [4]	inhibition at 100 µM [5]	viability at 70 h, 100 µM [6]	IC50 [7]	fold change (FC) [8]	fold change (FC) [9]	fold change (FC) [10]	inhibition [11]	fold change (FC) [12]	fold change (FC) [13]	fold change (FC) [14]	fold change (FC) [15]	fold change (FC) [16]	fold change (FC) [17]
CN1CCc2ccccc2C1	9.7%	16.5%	9.4%	10.6%	15.9%	82%											
OC[C@H]1O[C@@H](Oc2ccc(O)cc2)[C@H](O)[C@@H](O)[C@@H]1O [ARBUTIN]		20.4%	10.6%		38.1%		174 µM										
COc1cc2c3c(cc4ccccc4c3c1OC)N(C)CC2 [DEHYDRONUCIFERINE]	4.8%	8%	11.8%	14.5%	78.4%	77%	85 µM										
CN1CCc2ccccc2C1Cc1ccccc1 (configuration not stated)	40.5%	51.8%	59.7%	24.5%	75.4%	77%	5 µM										
COc1c(O)cc2c3c1-c1ccccc1C[C@@H]3NCC2 [ASIMILOBINE]	-7.4%	39.7%	12.1%	7.4%	36.2%		> 100 µM										
COc1cc2c3c(c1OC)C1(C=CC(=O)C=C1)C[C@H]3N(C)CC2 [PRONUCIFERINE]	16.8%	40.3%	18.3%	4%	66.4%	82%	47.9 µM										
COc1cc2c3c(c1)-c1ccccc1CC3N(C)CC2 (configuration not stated)	54.7%	82.5%	76%	39.1%			2 µM										
COc1cc2c3c(c1OC)-c1ccccc1C[C@H]3NCC2	16.2%	17.6%	12.1%	5.8%	91.9%	82%	62.9 µM										
COc1c(O)cc2c3c(cc4ccccc4c13)N(C)CC2	13.2%	87.4%	37.6%	10.9%	78.7%	46%	13.3 µM										
COc1c(O)cc2c3c1-c1ccccc1C[C@H]3NCC2 [ASIMILOBINE]						46%											
c1ccc2c(c1)CCNC2 [1,2,3,4-TETRAHYDROISOQUINOLINE]	-41.5%	2.8%	-54.2%	-12.6%	26.1%	46%											
COc1c(O)cc2c3c1-c1ccccc1C[C@H]3N(C)CC2	19.7%	70.6%	37.9%	15.4%	90.5%	82%	14.5 µM	1.1	0.65	0.72	< 3%	0.79	0.88	0.76	0.96	0.49	0.53
COc1cc2c3c(c1OC)-c1ccccc1C[C@H]3N(C)CC2 [NUCIFERINE]	16.5%	72.3%	32.1%	11.5%	89.3%	46%	15.8 µM	1.11	0.61	0.74	< 3%	0.76	0.65	0.64	0.71	0.36	0.38
COc1cc2c3c(c1O)-c1ccccc1C[C@H]3N(C)CC2	11.1%	65.9%	27.3%	-2.6%		39.7%	19.3 µM										
COc1cc2c3c(c1OC)-c1ccccc1C[C@H]3[N+](C)([O-])CC2 (some centres not stated)	-3.2%	33.7%	-0.1%	-4.8%	88.4%	82%	43 µM										
COc1cc2c(cc1OC)C(Cc1ccc(O)cc1)N(C)CC2 (racemic)	18.2%	50.4%	34%	7.5%	80.3%	82%	25.6 µM										
COc1cc2ccnc3c2c(c1OC)-c1ccccc1C3=O [LYSICAMINE]	8.7%	65.3%	-1.5%	4.8%		22.5%											
